Results as given in ChEMBL document CHEMBL4229550, “An antimycobacterial pleuromutilin analogue effective against dormant bacilli” (Bioorg Med Chem, 2018).
Values after ≈ are worked out from the molar mass of the structure shown. Active and inactive are the calls of the source. The calls are words filed in the database; no cut-off is given here.

What was measured:
[1] = system: Mycobacterium tuberculosis; test: Antibacterial activity against Mycobacterium tuberculosis; assay type: functional; details: read-out: MIC100
In short: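 Mtb H37Rv grown in 7H9/OADC at 37 °C with shaking to OD600 0.5. The 0.5-OD culture is exposed aerobically to serial dilutions for 15 days at 37 °C. Resazurin (0.02% stock) is then added for 4 h at 37 °C with shaking.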

Escherichia coli [2] = test: Inhibition of protein translation/transcription in Escherichia coli S30 cell extract at 0.1 ug/ml using circular DNA with pBESTluc after 60 mins by luciferase reporter gene assay; assay type: functional
In short: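 Coupled transcription/translation used E. coli S30 extract, amino acid mix and premix, with the pBESTluc template carrying firefly luciferase under the tac promoter. Compounds were added in DMSO and reactions were started with DNA. Incubation was 60 min at 37 °C, stopped on ice, and luciferase was read after adding assay substrate.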

Escherichia coli [3] = test: Inhibition of protein translation/transcription in Escherichia coli S30 cell extract using circular DNA with pBESTluc after 60 mins by luciferase reporter gene assay; assay type: functional; details: 1 h
In short: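 E. coli S30 circular-DNA coupled transcription/translation kit with the pBESTluc template (firefly luciferase under the tac promoter). S30 extract, amino acids and premix are combined with compound in DMSO, and the reaction is started with DNA. Incubation is 60 min at 37 °C, stopped on ice, then luciferase luminescence is read.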

Clostridioides difficile = test: Bactericidal activity against Clostridium difficile ATCC 700057 incubated for 24 hrs […] by MABA; assay type: functional; details: ATCC 700057, 24 h
[4] = Efflux ratio of apparent permeability in human Caco2 cells at 10 uM after 2 hrs by LC-MS/MS analysis; assay type: ADME, cell-based; details: caco-2, 2 h

CC[C@]1(C)C[C@@H](OC(=O)CSC(C)(C)CNC(=O)[C@H](N)CC(C)C)[C@]2(C)[C@H](C)CC[C@]3(CC[C@@H](O)[C@H]32)[C@@H](C)[C@@H]1O
MIC [1]: < 6.25 µg/mL
inhibition (Escherichia coli [2]): Active
IC50 (Escherichia coli [3]): 0.09 µg/mL (≈ 0.154 µM)
MBC (Clostridioides difficile): 1.56 µg/mL (≈ 2.68 µM)
Ratio [4]: 5.44
